# Experimental data as given in ChEMBL document CHEMBL3351600, “Sulfur, selenium and tellurium pseudopeptides: synthesis and biological evaluation” (Bioorg Med Chem, 2014).
# Tests used:
# [1] = Growth inhibition of human UO31 cells after 48 hrs; assay type: functional; settings: UO-31, 48 h; for TGI: read-out: pTGI (converted)
# How it was run: (§1)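 Run by the NCI 58-cell-line screen under its standard cytotoxicity protocol. Compounds were first tested at a single dose, then at five doses. Cells were exposed to compound for 48 h.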
# MDA-MB-468 = test: Growth inhibition of human MDA-MB-468 cells after 48 hrs; assay type: functional; settings: MDA-MB-468, 48 h; for TGI: read-out: pTGI (converted)
# How it was run: (§2)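 NCI-60 human tumour cell line panel screen run at the US National Cancer Institute under its standard cytotoxicity protocol. It covers leukaemia, NSCLC, colon, CNS, melanoma, ovarian, renal, prostate and breast lines. An initial single-dose test was followed by five-dose testing with 48 h compound exposure.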
# SR = test: Growth inhibition of human SR cells after 48 hrs; assay type: functional; settings: for TGI: read-out: pTGI (converted); how it was run: as §1
# A-431 = test: Reduction in ROS in human A431 cells assessed as decrease in hydrogen peroxide level at 0.1 to 10 ng/ml after 1 hr by DCHFA assay; assay type: functional, cell-based
# How it was run: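 A-431 cells were seeded at 10^5 per well and exposed to a range of compound concentrations for 1 h. They were then loaded with DCHFA probe for 30 min in the dark. Fluorescence was read immediately at ex/em 485/528 nm and expressed as arbitrary units per 10^5 cells.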
# [2] = Growth inhibition of human HOP92 cells after 48 hrs; assay type: functional; settings: HOP-92, 48 h; for CC50: read-out: pLC50 (the source's name) (converted); for TGI: read-out: pTGI (converted); how it was run: as §2
# NCI-H226 = test: Growth inhibition of human NCI-H226 cells after 48 hrs; assay type: functional; settings: NCI-H226, 48 h; for CC50: read-out: pLC50 (the source's name) (converted); for TGI: read-out: pTGI (converted); how it was run: as §2
# [3] = Growth inhibition of human HCC2998 cells after 48 hrs; assay type: functional; settings: HCC 2998, 48 h; for CC50: read-out: pLC50 (the source's name) (converted); for TGI: read-out: pTGI (converted); how it was run: as §2
# [4] = Growth inhibition of human SF295 cells after 48 hrs; assay type: functional; settings: SF-295, 48 h; for CC50: read-out: pLC50 (the source's name) (converted); for TGI: read-out: pTGI (converted); how it was run: as §2
# A498 = test: Growth inhibition of human A498 cells after 48 hrs; assay type: functional; settings: A498, 48 h; for TGI: read-out: pTGI (converted); how it was run: as §2
# MCF7 [5] = test: Cell cycle arrest in human MCF7 cells assessed as accumulation at G0/G1 phase after 30 mins by propidium iodide staining-based flow cytometric analysis; assay type: functional
# How it was run: (§3)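 MCF-7 cells (10^6) were treated with compounds for 24 h alongside a methanol vehicle control. They were fixed in cold 70% methanol at 4 °C for one day, washed in PBS and permeabilised with 0.1% saponin in PBS. They were then stained with propidium iodide plus RNase (1 mg/ml) for 30 min, and DNA-content distribution was read by FACScan flow cytometry.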
# MCF7 [6] = test: Cell cycle arrest in human MCF7 cells assessed as accumulation at S phase […] by propidium iodide staining-based flow cytometric analysis; assay type: functional
# MCF7 [7] = test: Cell cycle arrest in human MCF7 cells assessed as accumulation at G2/M phase after 30 mins by propidium iodide staining-based flow cytometric analysis; assay type: functional; how it was run: as §3
# CCRF-CEM = test: Growth inhibition of human CCRF-CEM cells after 48 hrs; assay type: functional; settings: for CC50: read-out: pLC50 (the source's name) (converted); for TGI: read-out: pTGI (converted); how it was run: as §2
Compound,GI50 [1],LC50 [1],TGI [1],GI50 (MDA-MB-468),LC50 (MDA-MB-468),TGI (MDA-MB-468),GI50 [2],CC50 [2],TGI [2],GI50 (NCI-H226),CC50 (NCI-H226),TGI (NCI-H226),GI50 [3],CC50 [3],TGI [3],GI50 [4],CC50 [4],TGI [4],GI50 (A498),TGI (A498),other results
COc1ccc(N(CC(=O)NCCC[Te]c2ccccc2)C(=O)CNC(=O)OC(C)(C)C)cc1,2.4 µM,> 100 µM,9.12 µM,3.16 µM,60.3 µM,11 µM,2.95 µM,66.1 µM,4.9 µM,2.29 µM,79.4 µM,5.37 µM,2.57 µM,27.5 µM,6.61 µM,1.29 µM,> 100 µM,4.07 µM,2.29 µM,5.37 µM,GI50 (SR): 1.66 µM; LC50 (SR): > 100 µM; TGI (SR): 7.76 µM; Activity (A-431): Dose-dependent effect; LC50 (A498): 33.9 µM
COc1ccc(N(CC(=O)NCCC[Te]c2ccccc2)C(=O)c2ccccc2)cc1,2.75 µM,95.5 µM,11 µM,4.27 µM,56.2 µM,17.8 µM,4.07 µM,69.2 µM,10 µM,2.63 µM,100 µM,7.24 µM,3.02 µM,36.3 µM,8.13 µM,1.7 µM,> 100 µM,8.13 µM,2.19 µM,5.37 µM,GI50 (SR): 2.82 µM; LC50 (SR): > 100 µM; TGI (SR): 10 µM; Activity (MCF7 [5]): 85.01%; Activity (MCF7 [6]): 6.19%; Activity (MCF7 [7]): 8.8%; Activity (A-431): Dose-dependent effect; LC50 (A498): 25.1 µM
CC1=C(SCCC(=O)OCC(=O)NCCC[Te]c2ccccc2)C(=O)c2ccccc2C1=O,1.86 µM,36.3 µM,9.55 µM,1.66 µM,7.08 µM,3.39 µM,1.58 µM,19.5 µM,4.9 µM,1.29 µM,6.61 µM,2.88 µM,1.82 µM,13.5 µM,4.57 µM,1.7 µM,> 100 µM,6.31 µM,2 µM,7.41 µM,GI50 (CCRF-CEM): 2.4 µM; CC50 (CCRF-CEM): > 100 µM; TGI (CCRF-CEM): 18.6 µM; LC50 (A498): 30.2 µM
COc1ccc(N(CC(=O)NCCC[Te]c2ccccc2)C(=O)CCSC2=C(C)C(=O)c3ccccc3C2=O)cc1,1.66 µM,8.71 µM,2.19 µM,1.66 µM,6.76 µM,3.39 µM,1.45 µM,13.2 µM,3.98 µM,1.62 µM,–,3.63 µM,1.23 µM,9.33 µM,3.39 µM,–,> 100 µM,–,1.35 µM,3.24 µM,Activity (MCF7 [5]): 88.62%; Activity (MCF7 [6]): 5.55%; Activity (MCF7 [7]): 5.84%; GI50 (CCRF-CEM): 0.417 µM; CC50 (CCRF-CEM): > 100 µM; TGI (CCRF-CEM): 2.51 µM
